KCNK9 inh = inhibitors of human KCNK9 two-pore domain potassium channel. Q9NPC2. HEK293 KCNK9, FluxOR thallium flux fluorescence; active compounds read low. B-score at 10 µM. hit rate 1.2% among 310,000. AID 488922;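 active = ratio B-score over 3 SD below the library mean, with starting fluorescence within 5 SD of its mean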;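 also: negative B-score means less thallium flux so channel inhibition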
KCNQ1 inh = blocks the human KCNQ1 potassium channel; P51787; hit rate 1.3% among 310,000; CHO-K1 KCNQ1, FluxOR thallium flux fluorescence; active compounds read high; B-score at 10 µM;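 active = compounds whose thallium flux B-score, printed positive for inhibition, exceeds three library SD while starting fluorescence stays within three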;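 also: channel opened by potassium depolarization with thallium stimulus after 20 min compound exposure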
Target sequence (P51787 whole entry, looked up): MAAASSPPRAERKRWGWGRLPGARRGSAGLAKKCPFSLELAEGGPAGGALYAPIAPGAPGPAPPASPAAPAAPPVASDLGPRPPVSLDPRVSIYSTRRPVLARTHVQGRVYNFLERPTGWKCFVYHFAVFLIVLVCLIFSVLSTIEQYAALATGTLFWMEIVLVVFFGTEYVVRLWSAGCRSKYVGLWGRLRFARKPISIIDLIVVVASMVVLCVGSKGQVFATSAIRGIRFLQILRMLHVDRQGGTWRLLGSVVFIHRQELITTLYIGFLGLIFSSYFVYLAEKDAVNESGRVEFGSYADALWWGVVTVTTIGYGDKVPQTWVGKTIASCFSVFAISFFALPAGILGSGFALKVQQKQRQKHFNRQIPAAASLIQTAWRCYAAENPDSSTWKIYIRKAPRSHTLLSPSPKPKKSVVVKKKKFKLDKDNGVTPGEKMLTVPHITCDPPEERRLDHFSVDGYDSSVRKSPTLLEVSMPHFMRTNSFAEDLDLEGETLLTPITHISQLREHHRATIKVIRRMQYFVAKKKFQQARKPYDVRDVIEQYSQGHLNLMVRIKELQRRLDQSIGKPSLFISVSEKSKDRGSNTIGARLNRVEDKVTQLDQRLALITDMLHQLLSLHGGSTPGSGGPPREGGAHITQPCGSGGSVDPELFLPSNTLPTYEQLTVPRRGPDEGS
Kir21 block = inhibitors of mouse Kir2.1 inward-rectifier potassium channel. HEK293-Kir2.1, FluxOR thallium flux fluorescence; active compounds read low. P35561. B-score at 10 µM. hit rate 0.85% among 310,000;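 active = fluorescence ratio B-score at or below minus 3 SD of library scores, with starting-brightness B-score within 2 SD, cut at about -4.2 in these data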;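 also: channel flux triggered by added potassium and thallium sulfate stimulus; B-score of peak minus minimum fluorescence over baseline after thallium stimulus; more negative B-score means stronger Kir2.1 block with less thallium influx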
KCNQ1 pot = potentiators or activators of human KCNQ1 potassium channel | P51787 | CHO-K1 KCNQ1, thallium flux FluxOR fluorescence; active compounds read high | B-score at 10 µM | hit rate 0.35% among 310,000 | AID 2648;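 active = fluorescence ratio B-score, a plate-corrected score, at least three library SD, with initial intensity B-score within 5 SD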
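Test system: CHO-K1 cells stably expressing KCNQ1 / Medium: assay buffer / Also added: depolarizing K+/Tl+ stimulus, K2SO4 and Tl2SO4 each 12.5 mM in 5x stock / Incubation: 90 min dye loading and 20 min compound exposure, both at room temperature / Signal: thallium influx via FluxOR fluorescence, kinetic imaging / Evaluation: B score of baseline-normalized fluorescence ratio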
KCNK3 inh = human KCNK3 channel inhibition, primary screen; O14649; CHO-KCNK3 thallium flux, FluxOR fluorescence; active compounds read low; B-score at 10 µM; hit rate 0.84% among 340,000; AID 602410;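 active = B-score under library mean minus 4 SD, starting fluorescence ratio at most library mean plus 5 SD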;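 also: more negative B-score means stronger inhibition of thallium flux through KCNK3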
hERG rescue = compounds protecting human hERG from proarrhythmic drug block. hit rate 0.51% among 310,000. Q12809. activation (rescue from dofetilide block), less the hit threshold, % at 10 µM. CHO-hERG, FluxOR thallium flux, dofetilide IC70 present;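 active = activation above the mean of controls blocked by dofetilide plus 5 SD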;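 also: thallium influx through hERG after potassium depolarization seen as dye fluorescence rise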
KCNK9 inh conf = human KCNK9 inhibitor confirmation; shares compounds with KCNK9 inh; HEK293 KCNK9 cells, FluxOR thallium flux fluorescence; inhibition, % at 10 µM; hit rate 43% among 4,900; AID 492992;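 active = thallium signal inhibited by more than 5 SD of the compound-free buffer control wells, on both duplicate plates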;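 also: 0% = assay buffer control wells without compound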
Kir21 sel = mouse Kir2.1 off-target activity of KCNK9 modulators. shares compounds with KCNK9 inh. Kir2.1 cells, FluxOR thallium flux fluorescence. inhibition, % at 10 µM. hit rate 4% among 4,900. AID 492993;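 active = thallium signal drop more than 5 SD beyond the mean of the no-compound control wells, seen in both duplicate plates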;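 also: signal is fluorescence rise after thallium addition divided by baseline fluorescence; plate controls were assay buffer only for no effect and full block by chlorpromazine control for full effect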
KCNK9 uninduced = second check of KCNK9 modulator effects in non-induced HEK293 cells; AID 492997; hit rate 40% among 4,900; FluxOR thallium flux; inhibition, % at 10 µM; shares compounds with KCNK9 inh;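 active = thallium signal drop beyond 5 SD of the untreated control mean, on both duplicate plates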;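 also: plate controls were buffer only IC0 wells for no effect and SID17386958 at its maximal inhibitory level for full effect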
* hit, by the source's call; i = inactive; . = no result given. Only some compounds are listed: those with a hit (about 3.7% of all), similar ones and a draw of the others.

SMILES	KCNK9 inh	KCNQ1 inh	Kir21 block	KCNQ1 pot	KCNK3 inh	hERG rescue	KCNK9 inh conf	Kir21 sel	KCNK9 uninduced
CC(C)(C)n1nnnc1C(c1cccs1)N1CCN(Cc2ccccc2)CC1 (stereo not drawn)	i	i	-0.99	i	i	-3	.	.	.
C/C(=C\c1ccccc1)C(=O)Nc1ccc(Cl)cn1	i	i	0.02	i	i	-6	.	.	.
Clc1cccc(-c2cc3nc4c(c(NCc5ccco5)n3n2)CCCC4)c1	-9.4*	i	-0.82	i	i	-12	30%*	i	32%*
O=C1c2ccccc2C2=Nc3ccccc3SC(c3cccc(F)c3)C12 (stereo not drawn)	-15*	i	-1.1	i	i	-4	56%*	i	56%*
Cc1cc(C)cc(Oc2ncnc3c2ncn3Cc2c(Cl)cccc2Cl)c1	i	i	-0.28	i	i	1	i	i	i
COc1ccc(C(=O)NC2CCN(CC(=O)NCc3ccccc3)CC2)cc1	i	i	0.72	i	i	-5	.	.	.
CCN(CC)C(=O)c1[nH]cnc1C(=O)N[C@@H](Cc1ccccc1)C(=O)OC(C)(C)C	i	i	-0.13	i	i	-11	.	.	.
CC12CC3(C)CC(C)(C1)CC(C(=O)NC(=S)NC(C)(C)C)(C2)C3	i	i	-1.6	i	i	-8	i	i	i
Cc1ccc(NC(=S)N/N=C2/CCCCc3ccccc32)cc1	i	i	-0.98	8*	i	-5	i	i	i
O=C(COC(=O)c1ccc(O)cc1)Nc1cc(C(F)(F)F)ccc1Cl	i	i	-2.9	i	i	-16	.	.	.
CC(C)c1ccc(OCc2ccc(C(=O)N3CCN(c4ccccn4)CC3)cc2)cc1	i	6*	-0.82	i	i	-8	i	i	i
N#C/C(=C/c1ccc(CNC(=O)C(=O)Nc2cc(Cl)cc(Cl)c2)o1)C(=O)NCc1cccnc1	-10*	i	0.16	i	i	-8	i	i	i
COc1ccc(N2CCCn3c2nc2c3c(=O)n(CCc3ccccc3)c(=O)n2C)cc1	i	i	-0.68	i	i	-7	.	.	.
CCOC(=O)C1=C(c2ccccc2)NC(=O)N(C(C)=O)C1c1cccc([N+](=O)[O-])c1 (stereo not drawn)	i	i	1	i	i	-1	.	.	.
CCCCn1c2c(c(=N)c3c1CCC3)CCC2	.	.	.	.	i	.	.	.	.
Cc1cccc(-c2cnn(-c3ccccc3)c2N)c1	i	i	1.4	i	i	-5	.	.	.
CC1CCN(C(=S)NC(=O)c2ccccc2)CC1	i	i	0.29	i	i	-6	.	.	.
CCn1c(C(=O)N2CCCC(C(=O)NCCCc3ccccc3)C2)cc2sccc21 (stereo not drawn)	i	i	-0.73	i	i	-9	i	i	i
CC(C)CC(OC(=O)CC1Sc2ccccc2NC1=O)C(=O)NC1CCCC1 (stereo not drawn)	-8.9*	i	1.8	i	i	-6	i	i	i
CC(C)(C)c1ccc(SCCc2cccnc2)cc1	i	i	-0.54	i	i	0	i	i	i
CCN(CC(=O)NCc1cccs1)C(=O)CCc1c[nH]c2ccccc12	i	i	0.84	i	i	0	.	.	.
Cc1ccc(S(=O)(=O)n2c([N+](=O)[O-])cnc2C)c(C)c1C	i	i	0.86	i	i	-5	.	.	.
N#Cc1nc(Cc2ccccc2)oc1N1CCN(c2cccc(Cl)c2)CC1	-11*	i	0.32	i	i	-9	38%*	i	i
COc1ccc(C2CC(c3ccccc3)=NN2C(=O)CN2CCN(Cc3ccccc3)CC2)cc1 (stereo not drawn)	i	i	-3.3	i	i	-13	.	.	.
CC(=O)c1cccc(NC(=O)C(C)OC(=O)C2CCC2)c1 (stereo not drawn)	i	i	2.1	i	i	-4	.	.	.
SMILES	KCNK9 inh	KCNQ1 inh	Kir21 block	KCNQ1 pot	KCNK3 inh	hERG rescue	KCNK9 inh conf	Kir21 sel	KCNK9 uninduced
COc1ccc(CNC(=O)CSCc2cnn(-c3ccccc3)c2-n2cccc2)cc1	i	i	-4.9*	i	i	-16	i	i	i
Cc1cc(C(=O)CCC(=O)N(C)CC(=O)Nc2ccccc2Br)c(C)s1	i	i	-0.95	i	i	-9	.	.	.
COc1cc(OC)c(OC)cc1/C=C1/Cc2ccccc2C1=O	i	i	-0.07	i	i	-13	.	.	.
CCOC(=O)c1cc(C)sc1NC(=O)CSc1nnnn1C	i	i	1.7	i	i	-6	.	.	.
CCOc1ccccc1C(=O)N1CCN(C(c2ccccc2)c2ccccc2)CC1	-8.4*	i	-0.02	i	i	-12	i	i	26%*
CN(Cc1ccccc1)CC(O)COc1ccc(CNCc2cccnc2)cc1 (stereo not drawn)	i	i	-0.22	i	i	-10	.	.	.
NNC(=O)c1cc2ccccc2cc1NS(=O)(=O)c1ccccc1	i	i	-1.4	i	i	0	.	.	.
N=c1c2c(ncn1Cc1ccco1)Oc1ccc3ccccc3c1C2c1ccccc1 (stereo not drawn)	i	i	-1.3	i	i	-15	.	.	.
CN(CC(=O)Nc1ccc(Cl)cc1)C(=O)C1CCCC1	.	.	.	.	i	.	.	.	.
Cc1nn(-c2ccccc2)c(N2CCCC2)c1/C=N/NC(=S)Nc1ccccc1C(F)(F)F	-9.1*	i	0.09	i	i	-3	44%*	i	i
CC(=O)c1cccc(NC(=O)C(C)OC(=O)c2cccc(S(=O)(=O)N3CCN(C)CC3)c2)c1 (stereo not drawn)	.	.	.	.	i	.	.	.	.
CCOc1ccccc1N1CCN(C(=O)C(Sc2ccccc2)c2ccccc2)CC1 (stereo not drawn)	-12*	i	0.83	i	i	-9	56%*	i	28%*

Assay outcomes (PubChem)
